Laboratory results reported in ChEMBL document CHEMBL1944595, “1,4-diarylpiperazines and analogs as anti-tubercular agents: synthesis and biological evaluation” (Eur J Med Chem, 2012).
pIC50: −log10 of the molar value.

What was measured:
[1] = Cytotoxicity against human HepG2/C3A cells after 24 hrs by neutral red assay; format: cell-based
Outline: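 C3A cells seeded at 40 000 per well and allowed to recover. Exposed 24 h at 37 °C, 5% CO2 to serial dilutions in DMEM + 10% FCS, tested from 10 to 0.1. Then 3 h neutral red uptake, extracted with ethanol/acetic acid, OD read at 530 nm with 620 nm reference. NI50 is the concentration reducing uptake by 50%.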

[2] = Selectivity index, ratio of IC50 for human HepG2/C3A cells to MIC for Mycobacterium tuberculosis H37Rv; format: functional
Outline: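 Selectivity index calculated as C3A neutral red NI50 (24 h) divided by the H37Rv luminometric MIC50.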

In the case of `Cl.N=C(N)c1ccc(N2CCN(c3ccccc3)CC2)cc1`, the pIC50 [1] was 4.17 and the “Selectivity Index” value [2] was 2.26.

With `CNC(=N)c1ccc(N2CCN(c3ccccc3)CC2)cc1.Cl` the pIC50 [1] was 4.15 and the “Selectivity Index” value [2] was 4.45.

For `CCNC(=N)c1ccc(N2CCN(c3ccccc3)CC2)cc1.Cl`, the pIC50 [1] was 4.38 and the “Selectivity Index” value [2] was 3.49.

In the case of `CCCNC(=N)c1ccc(N2CCN(c3ccccc3)CC2)cc1.Cl`, the pIC50 [1] was 4.56 and the “Selectivity Index” value [2] was 3.92.

In the case of `CCCCNC(=N)c1ccc(N2CCN(c3ccccc3)CC2)cc1.Cl`, the pIC50 [1] was 4.76 and the “Selectivity Index” value [2] was 8.03.

For `CCCCCNC(=N)c1ccc(N2CCN(c3ccccc3)CC2)cc1.Cl`, the pIC50 [1] was 4.95 and the “Selectivity Index” value [2] was 9.39.

In the case of `CCCCCCNC(=N)c1ccc(N2CCN(c3ccccc3)CC2)cc1.Cl`, the pIC50 [1] was 5.17 and the “Selectivity Index” value [2] was 25.38.

For `CCCCCCCNC(=N)c1ccc(N2CCN(c3ccccc3)CC2)cc1.Cl`, the pIC50 [1] was 5.28 and the “Selectivity Index” value [2] was 57.2.

In the case of `CCCCCCCCNC(=N)c1ccc(N2CCN(c3ccccc3)CC2)cc1.Cl`, the pIC50 [1] was 5.29 and the “Selectivity Index” value [2] was 72.19.

For `CCCCCCCCCCCCNC(=N)c1ccc(N2CCN(c3ccccc3)CC2)cc1.Cl`, the pIC50 [1] was 5.25 and the “Selectivity Index” value [2] was 107.52.
